Experimental data reported in ChEMBL document CHEMBL4425109, “Optimization of Cyclic Plasmin Inhibitors: From Benzamidines to Benzylamines” (J Med Chem, 2016).

Columns and labels:
[1] = target: Vitamin K-dependent protein C (Homo sapiens, UniProt P04070); test: Inhibition of human activated Protein C using Mes-DArg-Pro-Arg-AMC as substrate by Dixon plot analysis
Procedure, shortened: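 Human aPC, 293 pM final. Run at room temperature in 50 mM Tris·HCl pH 8.0 with 154 mM NaCl. Substrate Mes-DArg-Pro-Arg-AMC, KM 26 μM. Fluorescence was read at ex 355 / em 460 nm, with reaction started by enzyme. Ki came from Dixon plots, mean of at least two measurements.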

[2] = target: Trypsin (Sus scrofa, UniProt P00761); test: Inhibition of porcine trypsin using Mes-DArg-Gly-Arg-AMC as substrate by Dixon plot analysis
Trypsin (Sus scrofa, UniProt P00761), sequence (P00761 whole entry): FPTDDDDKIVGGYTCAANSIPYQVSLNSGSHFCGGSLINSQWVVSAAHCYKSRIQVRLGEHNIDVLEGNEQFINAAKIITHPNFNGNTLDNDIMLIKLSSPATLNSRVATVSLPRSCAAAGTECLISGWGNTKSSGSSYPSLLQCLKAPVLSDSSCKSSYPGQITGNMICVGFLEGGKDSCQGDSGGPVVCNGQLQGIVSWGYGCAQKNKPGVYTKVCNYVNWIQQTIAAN
Procedure, shortened: (§1)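 Porcine trypsin, 30 pM final, with substrate Mes-DArg-Gly-Arg-AMC (KM 8.3 μM). Buffer was 50 mM Tris·HCl pH 8.0 containing 154 mM NaCl, at room temperature. Reaction was started by enzyme and fluorescence read at ex 355 / em 460 nm. Ki was obtained from Dixon plots, mean of at least two measurements.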

[3] = target: T1, Plasminogen (Homo sapiens, UniProt P00747); test: Inhibition of human plasmin using Mes-DSer(Bzl)-Phe-Arg-AMC as substrate by Dixon plot analysis
Target sequence in this assay (P00747 97-580 limits assumed): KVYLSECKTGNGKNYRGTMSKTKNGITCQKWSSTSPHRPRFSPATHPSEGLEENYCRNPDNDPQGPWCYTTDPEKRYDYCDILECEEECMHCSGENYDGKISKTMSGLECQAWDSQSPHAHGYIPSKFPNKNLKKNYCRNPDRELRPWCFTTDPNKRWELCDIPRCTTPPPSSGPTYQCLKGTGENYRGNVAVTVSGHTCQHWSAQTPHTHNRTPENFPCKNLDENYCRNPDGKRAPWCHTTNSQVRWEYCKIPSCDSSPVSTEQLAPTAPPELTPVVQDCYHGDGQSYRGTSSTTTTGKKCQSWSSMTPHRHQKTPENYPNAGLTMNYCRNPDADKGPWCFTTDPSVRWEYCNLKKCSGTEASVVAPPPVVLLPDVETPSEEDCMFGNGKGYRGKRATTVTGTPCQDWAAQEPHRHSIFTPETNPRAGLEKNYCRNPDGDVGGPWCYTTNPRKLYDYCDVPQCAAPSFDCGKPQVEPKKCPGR
Target sequence in this assay (P00747 581-810 limits assumed): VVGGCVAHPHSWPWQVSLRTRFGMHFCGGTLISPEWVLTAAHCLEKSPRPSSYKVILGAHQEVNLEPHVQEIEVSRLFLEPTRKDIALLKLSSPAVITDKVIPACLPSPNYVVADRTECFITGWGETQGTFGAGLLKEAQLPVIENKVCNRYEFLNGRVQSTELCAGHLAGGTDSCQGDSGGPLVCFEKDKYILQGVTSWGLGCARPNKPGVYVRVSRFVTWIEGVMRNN

[4] = target: Prothrombin (Bos taurus, UniProt P00735); test: Inhibition of bovine thrombin using Tos-Gly-Pro-Arg-AMC as substrate by Dixon plot analysis
Procedure, shortened: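 Bovine thrombin at 31 pM in assay, KM 5.4 μM for the substrate. Run at room temperature in 50 mM Tris·HCl pH 8.0 with 154 mM NaCl. Fluorescence read at ex 355 / em 460 nm, reaction started by enzyme addition. Ki from Dixon plots, average of at least two measurements.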

[5] = target: Coagulation factor X (Homo sapiens, UniProt P00742); test: Inhibition of human f10a using Mes-DArg-Pro-Arg-AMC as substrate by Dixon plot analysis
Coagulation factor X, sequence (P00742 41-179 limits assumed): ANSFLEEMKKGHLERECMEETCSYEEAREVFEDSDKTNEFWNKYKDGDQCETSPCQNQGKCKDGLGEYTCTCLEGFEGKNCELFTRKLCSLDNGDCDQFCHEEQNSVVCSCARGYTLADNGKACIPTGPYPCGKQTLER
Coagulation factor X, sequence (P00742 235-488 limits assumed): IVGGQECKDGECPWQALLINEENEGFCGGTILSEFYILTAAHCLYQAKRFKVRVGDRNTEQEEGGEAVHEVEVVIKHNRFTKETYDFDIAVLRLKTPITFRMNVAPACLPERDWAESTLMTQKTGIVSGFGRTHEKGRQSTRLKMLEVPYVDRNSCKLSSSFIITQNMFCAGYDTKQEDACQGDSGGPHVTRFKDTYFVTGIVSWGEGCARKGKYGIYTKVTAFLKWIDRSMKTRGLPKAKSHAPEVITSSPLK
Procedure, shortened: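 Human factor Xa, 97 pM in assay, in 50 mM Tris·HCl pH 8.0 with 154 mM NaCl at room temperature. Fluorogenic substrate Mes-DArg-Pro-Arg-AMC (KM 28 μM), read at ex 355 / em 460 nm after starting with enzyme. Ki was taken from Dixon plots and averaged over at least two measurements.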

[6] = target: Plasma kallikrein (Homo sapiens, UniProt P03952); test: Inhibition of human plasma kallikrein using Mes-DArg-Pro-Arg-AMC as substrate by Dixon plot analysis
Plasma kallikrein, sequence (P03952 20-390 limits assumed): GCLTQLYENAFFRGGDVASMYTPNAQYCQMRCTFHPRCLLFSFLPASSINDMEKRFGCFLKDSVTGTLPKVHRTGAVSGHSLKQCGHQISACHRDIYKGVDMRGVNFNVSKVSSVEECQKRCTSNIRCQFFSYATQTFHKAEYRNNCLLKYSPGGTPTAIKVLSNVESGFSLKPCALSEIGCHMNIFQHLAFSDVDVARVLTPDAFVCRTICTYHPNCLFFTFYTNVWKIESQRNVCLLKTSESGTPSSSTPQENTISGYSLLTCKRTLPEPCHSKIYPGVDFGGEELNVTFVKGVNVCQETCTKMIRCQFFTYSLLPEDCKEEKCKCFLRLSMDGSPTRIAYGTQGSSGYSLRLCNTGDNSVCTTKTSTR
Plasma kallikrein, sequence (P03952 391-638 limits assumed): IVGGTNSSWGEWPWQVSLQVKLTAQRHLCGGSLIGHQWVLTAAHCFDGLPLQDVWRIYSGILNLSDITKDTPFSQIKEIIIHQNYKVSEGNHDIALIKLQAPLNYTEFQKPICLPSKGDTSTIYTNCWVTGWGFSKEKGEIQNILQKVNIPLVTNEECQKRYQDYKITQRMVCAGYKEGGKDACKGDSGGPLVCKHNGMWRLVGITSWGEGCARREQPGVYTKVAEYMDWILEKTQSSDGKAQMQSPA
Procedure, shortened: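 Human plasma kallikrein (112 pM final) was assayed at room temperature in Tris·HCl 50 mM pH 8.0 with NaCl 154 mM. Mes-DArg-Pro-Arg-AMC served as substrate (KM 39 μM). Fluorescence was read at ex 355 / em 460 nm, with reactions started by enzyme.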

[7] = target: T1, Plasminogen; test: Binding affinity to human plasmin assessed as slow binding constant in presence of Mes-DArg-Phe-Arg-AMC after 20 mins by Dixon plot analysis
Target sequence in this assay (P00747 97-580 limits assumed): as the sequence (P00747 97-580 limits assumed) above
Target sequence in this assay (P00747 581-810 limits assumed): as the sequence (P00747 581-810 limits assumed) above

[8] = test system: Plasma; test: Antifibrinolytic activity in human plasma assessed as inhibition of tPA-induced plasmin formation after 40 mins; assay type: functional, cell-free
Procedure, shortened: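 Citrated human plasma at 37 °C with CaCl2 (12.5 mM in assay), tissue factor (stock 1/500 in assay) and tPA (12.3 nM in assay). Inhibitor dilutions, from 10 mM DMSO stocks diluted in 0.9% NaCl, were preincubated 5 min at 37 °C with these reagents, then started with prewarmed plasma. OD405 was read over 40 min.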

[9] = target: Trypsin (Homo sapiens, UniProt P07477+P07478+P35030); test: Inhibition of trypsin (unknown origin); assay type: protein assay; procedure, shortened: as §1
[10] = test system: Plasma; test: Inhibition of TF/Ca2+-induced clotting in human plasma after 40 mins; assay type: cell-free
Procedure, shortened: (§2)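 Clotting was triggered in citrated human plasma at 37 °C by tissue factor (stock 1/500 in assay) plus CaCl2 (12.5 mM in assay), with tPA 12.3 nM present. Inhibitor was tested at 10–200 nM after 5 min preincubation of reagents at 37 °C. Clot formation was followed as the rapid initial OD405 rise to a plateau, read over 40 min.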

[11] = target: T1, Plasminogen; test: Inhibition of human plasmin
Target sequence in this assay (P00747 whole entry, looked up): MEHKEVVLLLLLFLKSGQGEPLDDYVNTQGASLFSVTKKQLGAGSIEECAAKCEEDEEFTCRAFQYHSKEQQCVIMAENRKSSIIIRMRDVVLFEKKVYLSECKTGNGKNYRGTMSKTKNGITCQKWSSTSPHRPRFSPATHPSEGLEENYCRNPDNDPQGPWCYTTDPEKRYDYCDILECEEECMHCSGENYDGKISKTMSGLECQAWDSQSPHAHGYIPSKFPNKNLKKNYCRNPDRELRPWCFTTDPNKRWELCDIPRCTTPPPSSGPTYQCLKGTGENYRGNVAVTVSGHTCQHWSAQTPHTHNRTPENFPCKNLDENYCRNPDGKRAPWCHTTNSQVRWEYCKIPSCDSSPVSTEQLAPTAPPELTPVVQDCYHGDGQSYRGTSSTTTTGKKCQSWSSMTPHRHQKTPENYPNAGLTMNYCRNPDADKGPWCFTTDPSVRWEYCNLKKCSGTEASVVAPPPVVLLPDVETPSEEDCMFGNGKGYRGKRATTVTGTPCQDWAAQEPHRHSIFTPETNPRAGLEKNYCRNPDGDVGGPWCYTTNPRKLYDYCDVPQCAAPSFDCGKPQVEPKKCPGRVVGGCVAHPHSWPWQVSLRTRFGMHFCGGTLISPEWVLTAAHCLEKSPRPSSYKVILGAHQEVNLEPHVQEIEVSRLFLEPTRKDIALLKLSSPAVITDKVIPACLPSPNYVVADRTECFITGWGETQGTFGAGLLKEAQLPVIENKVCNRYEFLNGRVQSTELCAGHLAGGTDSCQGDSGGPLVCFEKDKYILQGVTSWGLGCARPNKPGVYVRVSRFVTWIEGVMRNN

[12] = test system: Plasma; test: Potency index, ratio of aprotinin IC50 to compound IC50 for inhibition of tPA-induced plasmin formation in human plasma; assay type: functional
[13] = test system: Plasma; test: Inhibition of TF/Ca2+-induced clotting in human plasma at 10 to 200 nM after 40 mins; assay type: cell-free; conditions: 0.2 µM; procedure, shortened: as §2

Vitamin K-dependent protein C, sequence (P04070 43-197 limits assumed): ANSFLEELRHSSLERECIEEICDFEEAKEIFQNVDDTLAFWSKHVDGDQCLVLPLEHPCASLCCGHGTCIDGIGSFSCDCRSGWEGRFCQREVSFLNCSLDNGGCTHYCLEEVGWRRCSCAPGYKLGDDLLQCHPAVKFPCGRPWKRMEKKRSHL
Vitamin K-dependent protein C, sequence (P04070 212-461 limits assumed): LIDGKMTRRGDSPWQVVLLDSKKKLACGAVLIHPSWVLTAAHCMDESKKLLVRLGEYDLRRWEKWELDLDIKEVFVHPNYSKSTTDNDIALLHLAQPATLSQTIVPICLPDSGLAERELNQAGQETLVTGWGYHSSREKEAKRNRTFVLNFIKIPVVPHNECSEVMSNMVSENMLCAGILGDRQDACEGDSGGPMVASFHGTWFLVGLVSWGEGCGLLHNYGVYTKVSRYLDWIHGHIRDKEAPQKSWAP

Compound	Ki [1]	Ki [2]	Ki [3]	Ki [4]	Ki [5]	Ki [6]	Ki [7]	IC50 [8]	Ki [9]	Ki [11]	Activity [10]	Ratio IC50 [12]	Activity [13]
NCc1ccc(CNC(=O)[C@@H]2Cc3ccc(cc3)NC(=O)CCN3CCN(CCC(=O)Nc4ccc(cc4)C[C@@H](NS(=O)(=O)Cc4ccccc4)C(=O)N2)CC3)cc1	32 µM	156 nM	1.2 nM										
N=C(N)c1ccc(CNC(=O)[C@@H]2Cc3ccc(cc3)NC(=O)CN3CCN(CC3)CC(=O)Nc3ccc(cc3)C[C@@H](N)C(=O)N2)cc1	130 µM		66.3 nM	173 µM	114 µM	9.09 µM							
N=C(N)NCCCCNC(=O)[C@@H]1Cc2ccc(cc2)NC(=O)CCN2CCN(CCC(=O)Nc3ccc(cc3)C[C@@H](NS(=O)(=O)NC3CCCCC3)C(=O)N1)CC2	49.3 µM	590 nM	3.7 nM	1.71 µM	28.9 µM	10.4 µM							
N=C(N)c1ccc(CNC(=O)[C@@H]2Cc3ccc(cc3)NC(=O)CN3CCN(CC3)CC(=O)Nc3ccc(cc3)C[C@@H](NC(=O)CCCc3ccccc3)C(=O)N2)cc1	47.1 µM	1900 nM	75.3 nM	8.78 µM	20.5 µM	12.6 µM							
N=C(N)c1ccc(CNC(=O)[C@@H]2Cc3ccc(cc3)NC(=O)CN3CCN(CC3)CC(=O)Nc3ccc(cc3)C[C@@H](NS(=O)(=O)NC3CCCCC3)C(=O)N2)cc1	> 30 µM	136 nM		15.8 µM			0.42 nM	53 nM					
N=C(N)c1ccc(CNC(=O)[C@@H]2Cc3ccc(cc3)NC(=O)CCN3CCN(CCC(=O)Nc4ccc(cc4)C[C@@H](NS(=O)(=O)NC4CCCCC4)C(=O)N2)CC3)cc1	17 µM	21 nM	0.13 nM				0.15 nM	55 nM					
CN(C)S(=O)(=O)N[C@@H]1Cc2ccc(cc2)NC(=O)CN2CCN(CC2)CC(=O)Nc2ccc(cc2)C[C@@H](C(=O)NCc2ccc(C(=N)N)cc2)NC1=O	74.7 µM												
N=C(N)c1ccc(CNC(=O)[C@H](Cc2cccc(CN)c2)NC(=O)[C@@H](CCCc2ccccc2)NS(=O)(=O)Cc2cccc(C(=O)O)c2)cc1									3.6 nM		Toxic		
CC(C)(C)OC(=O)N[C@@H]1Cc2ccc(cc2)NC(=O)CCN2CCN(CCC(=O)Nc3ccc(cc3)C[C@@H](C(=O)NCc3ccc(CN)cc3)NC1=O)CC2	> 100 µM	3150 nM	19.7 nM	15.6 µM	> 100 µM	> 100 µM							
N=C(N)c1ccc(CNC(=O)[C@@H]2Cc3ccc(cc3)NC(=O)CCN3CCN(CCC(=O)Nc4ccc(cc4)C[C@@H](NC=O)C(=O)N2)CC3)cc1	62.9 µM	561 nM	2.69 nM	> 100 µM	> 100 µM	3.87 µM							
N=C(N)c1ccc(CNC(=O)[C@@H]2Cc3ccc(cc3)NC(=O)CCN3CCN(CCC(=O)Nc4ccc(cc4)C[C@@H](N)C(=O)N2)CC3)cc1	106 µM												
NCc1ccc(CNC(=O)[C@@H]2Cc3ccc(cc3)NC(=O)CCN3CCN(CCC(=O)Nc4ccc(cc4)C[C@@H](NS(=O)(=O)NC4CCCCC4)C(=O)N2)CC3)cc1	> 100 µM	351 nM	0.52 nM	7.13 µM	> 100 µM	43.2 µM	0.43 nM	100 nM					
CC(C)(C)OC[C@@H](NS(=O)(=O)c1ccccc1)C(=O)NCC(=O)NCc1ccc(C(=N)N)cc1										24 µM			
NCc1ccc(CNC(=O)[C@@H]2Cc3ccc(cc3)NC(=O)CCN3CCN(CCC(=O)Nc4ccc(cc4)C[C@@H](NS(=O)(=O)c4ccccc4)C(=O)N2)CC3)cc1.O=C(O)C(F)(F)F.O=C(O)C(F)(F)F.O=C(O)C(F)(F)F	> 100 µM	1540 nM	0.56 nM	36.9 µM	> 100 µM	48.7 µM	0.54 nM	81 nM				3	Non-Toxic
N=C(N)c1ccc(CNC(=O)[C@@H]2Cc3ccc(cc3)NC(=O)CN3CCN(CC3)CC(=O)Nc3ccc(cc3)C[C@@H](NS(=O)(=O)c3ccccc3)C(=O)N2)cc1	> 30 µM	501 nM	0.51 nM	20.7 µM	> 15 µM	0.54 µM							
N=C(N)c1ccc(CNC(=O)[C@@H]2Cc3ccc(cc3)NC(=O)CN3CCN(CC3)CC(=O)Nc3ccc(cc3)C[C@@H](NC(=O)CCc3ccccc3)C(=O)N2)cc1	42 µM	1430 nM	61.1 nM	8.79 µM	20.6 µM	8.25 µM							
NCCCCNC(=O)[C@@H]1Cc2ccc(cc2)NC(=O)CCN2CCN(CCC(=O)Nc3ccc(cc3)C[C@@H](NS(=O)(=O)NC3CCCCC3)C(=O)N1)CC2	85.9 µM	6200 nM	50.6 nM	21.9 µM	39.5 µM	64.4 µM							
CC(C)(C)OC[C@@H](NS(=O)(=O)Cc1ccccc1)C(=O)NCC(=O)NCc1ccc(C(=N)N)cc1										7.7 µM			
CCCCS(=O)(=O)N[C@@H]1Cc2ccc(cc2)NC(=O)CCN2CCN(CCC(=O)Nc3ccc(cc3)C[C@@H](C(=O)NCc3ccc(C(=N)N)cc3)NC1=O)CC2	4.28 µM	13.7 nM	0.45 nM	14.1 µM	34.4 µM	0.701 µM							

More lines, main results first:

Ki [1]	Ki [2]	Ki [3]	Ki [4]	Ki [5]	Ki [6]	Ki [7]	IC50 [8]	Ki [9]	Ki [11]	Compound	Activity [10]	Ratio IC50 [12]	Activity [13]
28 µM	757 nM	3.93 nM	0.199 µM	16.1 µM	7.41 µM					N=C(N)c1ccc(CNC(=O)[C@@H]2Cc3ccc(cc3)NC(=O)CCN3CCN(CCC(=O)Nc4ccc(cc4)C[C@@H](NC(=O)CCc4ccccc4)C(=O)N2)CC3)cc1			
93.4 µM		5.2 nM								N=C(N)c1ccc(CNC(=O)[C@@H]2Cc3ccc(cc3)NC(=O)CN3CCN(CC3)CC(=O)Nc3ccc(cc3)C[C@@H](NC(=O)OCc3ccccc3)C(=O)N2)cc1			
39.7 µM	1000 nM	22.7 nM	0.712 µM	11.5 µM	10.5 µM					N=C(N)c1ccc(CNC(=O)[C@@H]2Cc3ccc(cc3)NC(=O)CCN3CCN(CCC(=O)Nc4ccc(cc4)C[C@@H](NC(=O)CCCc4ccccc4)C(=O)N2)CC3)cc1			
> 13 µM	62 nM	0.07 nM	42.7 µM	> 13 µM	0.8 µM					N=C(N)c1ccc(CNC(=O)[C@@H]2Cc3ccc(cc3)NC(=O)CCN3CCN(CCC(=O)Nc4ccc(cc4)C[C@@H](NS(=O)(=O)c4ccccc4)C(=O)N2)CC3)cc1			
51.5 µM	109 nM	0.77 nM	15.3 µM	50.7 µM	7.25 µM	0.85 nM				COC(=O)N[C@@H]1Cc2ccc(cc2)NC(=O)CCN2CCN(CCC(=O)Nc3ccc(cc3)C[C@@H](C(=O)NCc3ccc(C(=N)N)cc3)NC1=O)CC2			
96.5 µM										N=C(N)c1ccc(CNC(=O)[C@@H]2Cc3ccc(cc3)NC(=O)CCN3CCN(CCC(=O)Nc4ccc(cc4)C[C@@H](NC(=O)Cc4ccccc4)C(=O)N2)CC3)cc1			
46.5 µM	103 nM									N=C(N)c1ccc(CNC(=O)[C@@H]2Cc3ccc(cc3)NC(=O)CCN3CCN(CCC(=O)Nc4ccc(cc4)C[C@@H](NC(=O)OCc4ccccc4)C(=O)N2)CC3)cc1			
212 µM		81.3 nM	72.2 µM	202 µM	7.27 µM					N=C(N)c1ccc(CNC(=O)[C@@H]2Cc3ccc(cc3)NC(=O)CN3CCN(CC3)CC(=O)Nc3ccc(cc3)C[C@@H](NC(=O)Cc3ccccc3)C(=O)N2)cc1			
